Here are results for 31 compounds from ChEMBL document CHEMBL1773020, “Discovery of fused bicyclic agonists of the orphan G-protein coupled receptor GPR119 with in vivo activity in rodent models of glucose control” (Bioorg Med Chem Lett, 2011).

Some results are limits rather than exact numbers.

Assay [1] addresses T1, Glucose-dependent insulinotropic receptor (Homo sapiens) (UniProt Q8TDV5).
T1 sequence (whole entry): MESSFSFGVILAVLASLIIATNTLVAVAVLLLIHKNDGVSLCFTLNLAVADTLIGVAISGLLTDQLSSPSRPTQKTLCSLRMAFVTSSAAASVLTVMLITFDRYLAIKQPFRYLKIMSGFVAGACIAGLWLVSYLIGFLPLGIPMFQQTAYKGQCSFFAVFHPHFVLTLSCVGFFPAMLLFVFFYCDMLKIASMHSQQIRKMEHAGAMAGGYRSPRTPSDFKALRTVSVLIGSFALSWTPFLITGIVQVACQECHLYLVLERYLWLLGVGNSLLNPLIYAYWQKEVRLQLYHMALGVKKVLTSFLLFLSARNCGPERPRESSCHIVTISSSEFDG
The assay can be described thus: Agonist activity at human GPR119 by melanophore assay relative to AR231453. The class given is functional. The procedure, abridged:
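Melanophores transfected with human GPR119. Apparent Emax is the curve height normalized to the positive control AR231453, which is defined as a full agonist (100% efficacy).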

In assay [2] the target is T2, Glucose-dependent insulinotropic receptor (Homo sapiens, UniProt Q8TDV5).
T2 sequence (Q8TDV5 whole entry): T1 sequence (whole entry)
In words: Agonist activity at human GPR119 by melanophore assay. The class given is functional. A digest of the protocol:
(§1)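 Agonist EC50 measured in melanophores transfected with the human or rat GPR119 receptor sequence. Values are means of multiple determinations (n).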

Assay [3] has as its target T3, Glucose-dependent insulinotropic receptor (Rattus norvegicus) (UniProt Q7TQN8).
T3 sequence (whole entry): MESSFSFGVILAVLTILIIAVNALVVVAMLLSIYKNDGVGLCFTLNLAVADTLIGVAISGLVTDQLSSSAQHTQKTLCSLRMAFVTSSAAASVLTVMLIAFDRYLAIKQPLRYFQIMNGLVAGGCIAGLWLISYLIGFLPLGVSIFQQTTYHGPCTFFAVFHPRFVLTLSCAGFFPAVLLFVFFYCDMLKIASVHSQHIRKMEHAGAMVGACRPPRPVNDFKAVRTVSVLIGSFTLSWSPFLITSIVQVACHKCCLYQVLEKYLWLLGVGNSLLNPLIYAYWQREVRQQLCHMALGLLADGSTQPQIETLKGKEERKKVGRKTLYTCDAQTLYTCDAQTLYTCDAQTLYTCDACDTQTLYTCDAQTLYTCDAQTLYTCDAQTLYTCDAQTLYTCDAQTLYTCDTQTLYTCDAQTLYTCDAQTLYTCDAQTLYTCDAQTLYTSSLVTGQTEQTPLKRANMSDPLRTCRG
The assay can be described thus: Selectivity ratio of EC50 for rat GPR119 to EC50 for human GPR119.

Assay [4] has as its target T4, Glucose-dependent insulinotropic receptor (Rattus norvegicus, UniProt Q7TQN8).
T4 sequence (Q7TQN8 whole entry): T3 sequence (whole entry)
In words: Agonist activity at rat GPR119 by melanophore assay. The class given is functional. The procedure, abridged: as §1

As to `CC(C)(C)OC(=O)N1CCC(Oc2ncnc3c2[nH]c(=O)n3-c2ccc(S(C)(=O)=O)cc2F)CC1`, the Emax (usually the greatest response seen or fitted, relative to the assay's reference) in assay [1] stood at 64%. Besides, the EC50 (usually the midpoint of the concentration-response curve) in assay [2] is 0.6 nM.
For the compound `CN(CC1CCN(C(=O)OC(C)(C)C)CC1)c1ncnc2c1cnn2-c1ccc(S(C)(=O)=O)cc1`, the Emax in assay [1] was determined as 89%. In addition, the EC50 in assay [2] stood at 11.6 nM.
`CCN(CC1CCN(C(=O)OC(C)(C)C)CC1)c1ncnc2c1cnn2-c1ccc(S(C)(=O)=O)cc1` had an Emax in assay [1] of 67%. Besides, the EC50 in assay [2] came to 6.3 nM.
Turning to `CC(C)c1noc(C2CCN(c3ncnc4c3cnn4-c3ccc(S(C)(=O)=O)cc3)CC2)n1`, the EC50 in assay [2] amounted to 42 nM.
For `CC(C)(C)OC(=O)N1CCC(Nc2ncnc3c2cnn3-c2ccc(S(C)(=O)=O)cc2)CC1`, the Emax in assay [1] was 101%. Besides, the Ratio EC50 in assay [3] was > 40. Moreover, the EC50 is 250 nM in assay [2] and > 10000 nM in assay [4].
`CCCCOC(=O)N1CCC(Oc2ncnc3c2cnn3-c2ccc(S(C)(=O)=O)cc2)CC1` displayed an Emax in assay [1] of 79%. Moreover, the response in assay [2] was half-maximal at 7.5 nM (EC50).
`CC(C)COC(=O)N1CCC(Oc2ncnc3c2cnn3-c2ccc(S(C)(=O)=O)cc2)CC1`: the Emax in assay [1] is 99%. Also, it took 4.2 nM to reach a half-maximal effect in assay [2] (EC50).
The matching figures for `CC(C)(C)OC(=O)N1CCC(CNc2ncnc3c2cnn3-c2ccc(S(C)(=O)=O)cc2)CC1`: 87% and 265 nM.
With `CCN(CC1CCN(C(=O)OC(C)C)CC1)c1ncnc2c1cnn2-c1ccc(S(C)(=O)=O)cc1F`, the Emax in assay [1] worked out at 82%. Besides, the Ratio EC50 in assay [3] was 77.6. In addition, the concentration giving a half-maximal response (EC50) in assay [2] was found to be 3.4 nM; in assay [4], 264 nM.
For `CC(C)(C)COC(=O)N1CCC(Oc2ncnc3c2cnn3-c2ccc(S(C)(=O)=O)cc2)CC1`, in that order: 105%, 8, 8.1 nM and 65 nM.
In the case of `Cc1nc(OC2CCN(C(=O)OC(C)(C)C)CC2)c2c(C)nn(-c3ccc(S(C)(=O)=O)cc3)c2n1`, the Emax in assay [1] stood at 90%. The same compound gave an EC50 in assay [2] of 116 nM.
For the compound `CC(C)(C)OC(=O)N1CCC(Oc2ncnc3c2cnn3-c2ccc(S(C)(=O)=O)cc2)CC1`, in assay [1], the Emax was determined as 96%. The Ratio EC50 in assay [3] stood at 8.9. Moreover, the EC50 in assay [2] worked out at 1.1 nM; in assay [4], 9.8 nM.
Compound `CC(C)(C)OC(=O)N1CCC(Sc2ncnc3c2cnn3-c2ccc(S(C)(=O)=O)cc2)CC1` showed an Emax in assay [1] of 104%. In addition, in assay [3], the Ratio EC50 was found to be 3. In addition, the EC50 is 5.6 nM in assay [2] and 15.5 nM in assay [4].
The matching figures for `CC(C)OC(=O)N1CCC(Oc2ncnc3c(-c4ccc(S(C)(=O)=O)cc4)noc23)CC1`: 65%, 3, 14 nM and 40 nM.
For `CC(C)c1noc(C2CCN(c3ncnc(Nc4ccc(S(C)(=O)=O)cc4)c3[N+](=O)[O-])CC2)n1`, the midpoint of the response in assay [2], the EC50, lay at 5.1 nM.
Consider `CN(C)CCOC(=O)N1CCC(Oc2ncnc3c2cnn3-c2ccc(S(C)(=O)=O)cc2)CC1`, for which the EC50 in assay [2] was > 10000 nM.
`Cc1nn(-c2ccc(S(C)(=O)=O)cc2)c2ncnc(OC3CCN(C(=O)OC(C)(C)C)CC3)c12`: in assay [1], the maximal response (Emax) was 103%. In addition, the Ratio EC50 in assay [3] came to 3. The results for the EC50 in assay [2] and in assay [4] were 15 nM and 42 nM, respectively.
For `CC(C)(C)OC(=O)N1CCC(Oc2ncnc3c2cnn3-c2ccc(S(C)(=O)=O)cc2F)CC1`, in that order: 79%, 21.8, 0.9 nM and 19.6 nM.
In assay [1], `CC(C)(C)OC(=O)N1CCC(Oc2ncnc3c2nnn3-c2ccc(S(C)(=O)=O)cc2)CC1` came in with an Emax of 103%. Also, in assay [3], the Ratio EC50 came out at 5.7. Besides, the EC50 is 7.4 nM in assay [2] and 42 nM in assay [4].
In assay [1], `CC(C)OC(=O)N1CCC(Oc2ncnc3c2cnn3-c2ccc(S(C)(=O)=O)cc2)CC1` registered a maximum response (Emax) of 83%. Besides, the concentration for a half-maximal effect (EC50) in assay [2] is 3.5 nM.
Turning to `CCOC(=O)N1CCC(Oc2ncnc3c2cnn3-c2ccc(S(C)(=O)=O)cc2)CC1`, the Emax in assay [1] came out at 91%. The Ratio EC50 in assay [3] was determined as 13.9. The EC50 in assay [2] came to 3.8 nM; in assay [4], 53 nM.
For `CC(C)(C)OC(=O)N1CCC(Oc2ncnc3c(-c4ccc(S(C)(=O)=O)cc4)noc23)CC1`, in that order: 100%, 24.3, 0.7 nM and 17 nM.
In assay [1], `CC(C)(C)OC(=O)N1CCC(Cc2ncnc3c2cnn3-c2ccc(S(C)(=O)=O)cc2F)CC1` came in with an Emax of 72%. In addition, in assay [3], the Ratio EC50 was 25.9. Further, the EC50 in assay [2] came to 3.4 nM; in assay [4], 88 nM.
In assay [1], `CS(=O)(=O)c1ccc(-n2ncc3c(OC4CCN(C(=O)OC5CCCC5)CC4)ncnc32)cc1` registered an Emax of 80%. The Ratio EC50 in assay [3] turned out to be 1.4. Further, the figures for the EC50 in assay [2] and in assay [4] were 14.6 nM and 21 nM, respectively.
As to `CC(C)(C)OC(=O)N1CCC(S(=O)(=O)c2ncnc3c2cnn3-c2ccc(S(C)(=O)=O)cc2)CC1`, the EC50 in assay [2] and in assay [4] was > 10000 nM each time.
In turn, `CC(C)(C)OC(=O)N1CCC(Cc2ncnc3c2cnn3-c2ccc(S(C)(=O)=O)cc2)CC1` had an Emax in assay [1] of 91%. The Ratio EC50 in assay [3] came to 16.4. Also, the EC50 in assay [2] amounted to 7.3 nM; in assay [4], 120 nM.
In the case of `CC(C)(C)OC(=O)N1CCC([S+]([O-])c2ncnc3c2cnn3-c2ccc(S(C)(=O)=O)cc2)CC1` (stereo not drawn), the EC50 in assay [2] is 2400 nM; in assay [4], > 10000 nM.
Compound `CC(C)c1noc(C2CCN(c3ncnc(Nc4ccc(S(C)(=O)=O)cc4F)c3[N+](=O)[O-])CC2)n1` displayed a concentration giving a half-maximal response (EC50) in assay [2] of 0.65 nM.
In assay [1], `CC(C)(C)OC(=O)N1CCC(Sc2ncnc3c2cnn3-c2ccc(S(C)(=O)=O)cc2F)CC1` gave an Emax of 98%. Moreover, the Ratio EC50 in assay [3] is 14.6. The values for the EC50 in assay [2] and in assay [4] were 0.5 nM and 7.3 nM, respectively.
As to `CC(C)(C)OC(=O)N1CCC(Oc2ncnc3c2ncn3-c2ccc(S(C)(=O)=O)cc2)CC1`, the Emax in assay [1] came out at 95%. In addition, in assay [2], the EC50 was 33.4 nM.
In the case of `CS(=O)(=O)c1ccc(-n2ncc3c(OC4CCN(C(=O)OC5CCOC5)CC4)ncnc32)cc1` (stereo not drawn), in assay [1], the Emax is 71%. This compound returned a concentration giving a half-maximal response (EC50) in assay [2] of 435 nM.
